Several values for one entry are separate records, joined by “and”; a condition that tells them apart may be missing. Equal entries are not always repeated. Activity calls are given as the source filed them.
Assays:
[1] = Acute LD50 of compound was evaluated on L1210 leukemia in mice when administered intraperitoneally; assay type: ADME, organism-based; settings: mouse, in vivo, ip
Summary of the method: (§1)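 Adult B6D2F1 mice were inoculated ip with 10^5 L1210 leukemia cells on day 0. Compound in olive oil (2-150 mg/kg, ip) was given on day 1 and repeated on days 5 and 9 only in mice without signs of toxicity. Mortality was monitored daily, with autopsy to separate leukemic from toxic deaths. Acute LD50 was determined graphically.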

Mus musculus [2] = assay: Compound was tested for its antitumor activity on L1210 leukemia in mice at the dose of 50 mg/kg (i.p.); Not significant; assay type: functional, organism-based; set-up: dose 50 mg/kg
Mus musculus [3] = assay: Compound was tested for its antitumor activity on L1210 leukemia in mice at the dose of 8 mg/kg (i.p.); Not significant; assay type: functional, organism-based; set-up: dose 8 mg/kg
Mus musculus [4] = assay: Compound was tested for its antitumor activity on L1210 leukemia in mice at the dose of 20 mg/kg (i.p.); Not significant; assay type: functional, organism-based; set-up: dose 20 mg/kg
Mus musculus [5] = assay: Compound was tested for its antitumor activity on L1210 leukemia in mice at the dose of 3.2 mg/kg (i.p.); Not significant; assay type: functional, organism-based; set-up: dose 3.2 mg/kg
Summary of the method: (§2)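 B6D2F1 adult mice inoculated ip with 10^5 L1210 cells on day 0. Drug given ip in olive oil on day 1, repeated days 5 and 9 only in mice without toxicity signs. Daily mortality monitoring with autopsy to assign leukemic vs toxic death. Index I = T/C × 100 from median survival; active if I > 125 and Wilcoxon W test significant; ∞ means >50% cured.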

Mus musculus [6] = assay: Compound was tested for its antitumor activity on L1210 leukemia in mice at the dose of 8 mg/kg (i.p.); assay type: functional; settings: route intraperitoneal; summary of the method: as §2
Mus musculus [7] = assay: Compound was tested for its antitumor activity on L1210 leukemia in mice at the dose of 20 mg/kg (i.p.); Toxic; assay type: functional, organism-based; set-up: dose 20 mg/kg; summary of the method: as §2
Mus musculus [8] = assay: Compound was tested for its antitumor activity on L1210 leukemia in mice at the dose of 3.2 mg/kg (i.p.); assay type: functional; settings: route intraperitoneal; summary of the method: as §2
[9] = Acute LD50 of compound was evaluated on L1210 leukemia in mice; assay type: ADME, organism-based; settings: mouse, in vivo; summary of the method: as §1
Mus musculus [10] = assay: Compound was tested for its antitumor activity on L1210 leukemia in mice at the dose of 5 mg/kg (i.p.); assay type: functional; settings: route intraperitoneal; summary of the method: as §2
Mus musculus [11] = assay: Compound was tested for its antitumor activity on L1210 leukemia in mice at the dose of 60 mg/kg (i.p.); High percent value; assay type: functional, organism-based; set-up: dose 60 mg/kg; summary of the method: as §2
Mus musculus [12] = assay: Compound was tested for its antitumor activity on L1210 leukemia in mice at the dose of 90 mg/kg (i.p.); Toxic; assay type: functional, organism-based; set-up: dose 90 mg/kg; summary of the method: as §2
Mus musculus [13] = assay: Compound was tested for its antitumor activity on L1210 leukemia in mice at the dose of 10 mg/kg (i.p.); assay type: functional; settings: route intraperitoneal; summary of the method: as §2
Mus musculus [14] = assay: Compound was tested for its antitumor activity on L1210 leukemia in mice at the dose of 10 mg/kg (i.p.); High percent value; assay type: functional, organism-based; set-up: dose 10 mg/kg; summary of the method: as §2
Mus musculus [15] = assay: Compound was tested for its antitumor activity on L1210 leukemia in mice at the dose of 20 mg/kg (i.p.); assay type: functional; settings: route intraperitoneal; summary of the method: as §2
Mus musculus [16] = assay: Compound was tested for its antitumor activity on L1210 leukemia in mice at the dose of 2 mg/kg (i.p.); assay type: functional; settings: route intraperitoneal; summary of the method: as §2
Mus musculus [17] = assay: Compound was tested for its antitumor activity on L1210 leukemia in mice at the dose of 2 mg/kg (i.p.); Not significant; assay type: functional, organism-based; set-up: dose 2 mg/kg; summary of the method: as §2
Mus musculus [18] = assay: Compound was tested for its antitumor activity on L1210 leukemia in mice at the dose of 30 mg/kg (i.p.); High percent value; assay type: functional, organism-based; set-up: dose 30 mg/kg; summary of the method: as §2
Mus musculus [19] = assay: Compound was tested for its antitumor activity on L1210 leukemia in mice at the dose of 30 mg/kg (i.p.); Toxic; assay type: functional, organism-based; set-up: dose 30 mg/kg; summary of the method: as §2
Mus musculus [20] = assay: Compound was tested for its antitumor activity on L1210 leukemia in mice at the dose of 20 mg/kg (i.p.); High percent value; assay type: functional, organism-based; set-up: dose 20 mg/kg; summary of the method: as §2

With `CN(N=O)C(=O)ON1C(=O)CCC1=O` the LD50 [1] was 115 mg/kg, the T/C (Mus musculus [2]) was “inactive” and the T/C (Mus musculus [3]) was “inactive”. The T/C (Mus musculus [4]) was “inactive”.

For `O=NN(CCCl)C(=O)Oc1ccc([N+](=O)[O-])cc1`, the LD50 [1] was 17 mg/kg, the T/C (Mus musculus [3]) was “inactive” and the T/C (Mus musculus [5]) was “inactive”.

In the case of `O=NN(CCCl)C(=O)ON1C(=O)CCC1=O`, the LD50 [1] is reported as 36 mg/kg, the T/C (Mus musculus [6]) is reported as 137% and the T/C (Mus musculus [7]) is reported as “Toxic”. For the same compound, the T/C (Mus musculus [8]) was 125%.

For `O=NN(CCCl)C(=O)NCCSSCCNC(=O)N(CCCl)N=O` [DITIOMUSTINE], the LD50 [9] was 75 mg/kg, the LD50 [1] was 28 mg/kg and the T/C (Mus musculus [10]) was 212% and 133%. The T/C (Mus musculus [11]) was “High percent value”, the T/C (Mus musculus [12]) was “Toxic” and the T/C (Mus musculus [13]) was 151%. The T/C (Mus musculus [14]) was “High percent value”, the T/C (Mus musculus [15]) was 228% and the T/C (Mus musculus [16]) was 111%. For the same compound, the T/C (Mus musculus [17]) was “inactive”, the T/C (Mus musculus [18]) was “High percent value” and the T/C (Mus musculus [19]) was “Toxic”. The T/C (Mus musculus [20]) was “High percent value”.

Source: ChEMBL document CHEMBL1122009, “Activated N-nitrosocarbamates for regioselective synthesis of N-nitrosoureas” (J Med Chem, 1982)
